Columns and labels:
Format in all cases: functional
NCI-H23 = experiment: Growth inhibition of human NCI-H23 cells assessed as cell growth at 0.01 uM incubated for 48 hrs by sulforhodamine B assay relative to control; details: read-out: Activity
M14 [1] = experiment: Growth inhibition of human M14 cells assessed as cell growth at 0.01 uM incubated for 48 hrs by sulforhodamine B assay relative to control; details: read-out: Activity
OVCAR-5 = experiment: Growth inhibition of human OVCAR-5 cells assessed as cell growth at 0.01 uM incubated for 48 hrs by sulforhodamine B assay relative to control; details: read-out: Activity
MDA-MB-231 [2] = experiment: Growth inhibition of human MDA-MB-231 cells assessed as cell growth at 0.01 uM incubated for 48 hrs by sulforhodamine B assay relative to control; details: read-out: Activity
NCI-H226 [3] = experiment: Growth inhibition of human NCI-H226 cells assessed as cell growth at 0.1 uM incubated for 48 hrs by sulforhodamine B assay relative to control; details: read-out: Activity
NCI-H522 = experiment: Growth inhibition of human NCI-H522 cells assessed as cell growth at 0.1 uM incubated for 48 hrs by sulforhodamine B assay relative to control; details: read-out: Activity
SF-268 = experiment: Growth inhibition of human SF-268 cells assessed as cell growth at 0.1 uM incubated for 48 hrs by sulforhodamine B assay relative to control; details: read-out: Activity
NCI/ADR-RES = experiment: Growth inhibition of human NCI/ADR-RES cells assessed as cell growth at 0.1 uM incubated for 48 hrs by sulforhodamine B assay relative to control; details: read-out: Activity
RXF 393 [4] = experiment: Growth inhibition of human RXF 393 cells assessed as cell growth at 0.1 uM incubated for 48 hrs by sulforhodamine B assay relative to control; details: read-out: Activity
MDA-MB-231 [5] = experiment: Growth inhibition of human MDA-MB-231 cells assessed as cell growth at 0.1 uM incubated for 48 hrs by sulforhodamine B assay relative to control; details: read-out: Activity
MDA-MB-468 = experiment: Growth inhibition of human MDA-MB-468 cells assessed as cell growth at 0.1 uM incubated for 48 hrs by sulforhodamine B assay relative to control; details: read-out: Activity
NCI-H226 [6] = experiment: Growth inhibition of human NCI-H226 cells assessed as cell growth at 1 uM incubated for 48 hrs by sulforhodamine B assay relative to control; details: read-out: Activity
HCT-116 = experiment: Growth inhibition of human HCT-116 cells assessed as cell growth at 1 uM incubated for 48 hrs by sulforhodamine B assay relative to control; details: read-out: Activity
ACHN = experiment: Growth inhibition of human ACHN cells assessed as cell growth at 1 uM incubated for 48 hrs by sulforhodamine B assay relative to control; details: read-out: Activity
PC-3 [7] = experiment: Growth inhibition of human PC-3 cells assessed as cell growth at 1 uM incubated for 48 hrs by sulforhodamine B assay relative to control; details: read-out: Activity
T47D = experiment: Growth inhibition of human T47D cells assessed as cell growth at 1 uM incubated for 48 hrs by sulforhodamine B assay relative to control; details: read-out: Activity
RPMI-8226 = experiment: Growth inhibition of human RPMI-8226 cells assessed as cell growth at 100 uM incubated for 48 hrs by sulforhodamine B assay relative to control; details: read-out: Activity
SR = experiment: Growth inhibition of human SR cells assessed as cell growth at 100 uM incubated for 48 hrs by sulforhodamine B assay relative to control; details: read-out: Activity
HCT-15 = experiment: Growth inhibition of human HCT-15 cells assessed as cell growth at 100 uM incubated for 48 hrs by sulforhodamine B assay relative to control; details: read-out: Activity
SNB-19 = experiment: Growth inhibition of human SNB-19 cells assessed as cell growth at 100 uM incubated for 48 hrs by sulforhodamine B assay relative to control; details: read-out: Activity
UACC-257 = experiment: Growth inhibition of human UACC-257 cells assessed as cell growth at 100 uM incubated for 48 hrs by sulforhodamine B assay relative to control; details: read-out: Activity
UACC-62 [8] = experiment: Growth inhibition of human UACC-62 cells assessed as cell growth at 100 uM incubated for 48 hrs by sulforhodamine B assay relative to control; details: read-out: Activity
CAKI-1 = experiment: Growth inhibition of human CAKI-1 cells assessed as cell growth at 100 uM incubated for 48 hrs by sulforhodamine B assay relative to control; details: read-out: Activity
Method in brief: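 NCI Developmental Therapeutics Program NCI60 panel. Compounds that were active in the 10 µM one-dose screen went on to dose–response testing. Growth at each concentration is expressed relative to untreated control (100%). GI50 (concentration giving 50% of maximal inhibition of proliferation) and TGI (concentration giving total growth inhibition) were derived from the curves.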

RXF 393 [9] = experiment: Growth inhibition of human RXF 393 cells assessed as cell growth at 100 uM incubated for 48 hrs by sulforhodamine B assay relative to control; details: read-out: Activity
PC-3 [10] = experiment: Growth inhibition of human PC-3 cells assessed as cell growth at 100 uM incubated for 48 hrs by sulforhodamine B assay relative to control; details: read-out: Activity
MCF7 = experiment: Growth inhibition of human MCF7 cells assessed as cell growth at 100 uM incubated for 48 hrs by sulforhodamine B assay relative to control; details: read-out: Activity
K562 = experiment: Growth inhibition of human K562 cells incubated for 48 hrs by sulforhodamine B assay
Method in brief: (§1)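 NCI60 panel at the NCI Developmental Therapeutics Program. Only compounds active in the 10 µM screen went to dose-response testing. GI50, the concentration giving 50% of maximal inhibition of proliferation, and TGI, the concentration giving total growth inhibition, were derived from the dose-response curves.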

HOP-62 = experiment: Growth inhibition of human HOP-62 cells incubated for 48 hrs by sulforhodamine B assay; method in brief: as §1
NCI-H460 = experiment: Growth inhibition of human NCI-H460 cells incubated for 48 hrs by sulforhodamine B assay; method in brief: as §1
M14 [11] = experiment: Growth inhibition of human M14 cells incubated for 48 hrs by sulforhodamine B assay; method in brief: as §1
MDA-MB-435 = experiment: Growth inhibition of human MDA-MB-435 cells incubated for 48 hrs by sulforhodamine B assay; details: for CC50: read-out: LC50 (the source's name); method in brief: as §1
SK-MEL-5 = experiment: Growth inhibition of human SK-MEL-5 cells incubated for 48 hrs by sulforhodamine B assay
Method in brief: (§2)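 NCI DTP 60-line human tumour panel. Dose-response curves were run only for ligands active in the initial 10 µM screen. GI50 (concentration giving 50% of maximal inhibition of proliferation) and TGI (concentration giving total growth inhibition) were derived from these curves.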

UACC-62 [12] = experiment: Growth inhibition of human UACC-62 cells incubated for 48 hrs by sulforhodamine B assay; method in brief: as §2
OVCAR-4 = experiment: Growth inhibition of human OVCAR-4 cells incubated for 48 hrs by sulforhodamine B assay; details: for CC50: read-out: LC50 (the source's name); method in brief: as §2

## Cc1cc(C)c(NC(=O)c2sc3nc4c(cc3c2N)CN(Cc2ccccc2)CC4)c(C)c1
NCI-H23
  growth at 0.01 µM: 102%
M14 [1]
  growth at 0.01 µM: 91%
OVCAR-5
  growth at 0.01 µM: 90%
MDA-MB-231 [2]
  growth at 0.01 µM: 100%
NCI-H226 [3]
  growth at 0.1 µM: 93%
NCI-H522
  growth at 0.1 µM: 97%
SF-268
  growth at 0.1 µM: 100%
NCI/ADR-RES
  growth at 0.1 µM: 100%
RXF 393 [4]
  growth at 0.1 µM: 89%
MDA-MB-231 [5]
  growth at 0.1 µM: 101%
MDA-MB-468
  growth at 0.1 µM: 78%
NCI-H226 [6]
  growth at 1 µM: 78%
HCT-116
  growth at 1 µM: 79%
ACHN
  growth at 1 µM: 89%
PC-3 [7]
  growth at 1 µM: 75%
T47D
  growth at 1 µM: 77%
RPMI-8226
  growth at 100 µM: -11%
SR
  growth at 100 µM: -16%
HCT-15
  growth at 100 µM: 4%
SNB-19
  growth at 100 µM: 25%
UACC-257
  growth at 100 µM: 17%
UACC-62 [8]
  growth at 100 µM: -22%
CAKI-1
  growth at 100 µM: 4%
RXF 393 [9]
  growth at 100 µM: -15%
PC-3 [10]
  growth at 100 µM: 15%
MCF7
  growth at 100 µM: -8%
K562
  GI50: 0.903 µM
  LC50 (concentration killing 50% of cells): > 100 µM
  TGI: > 100 µM
HOP-62
  GI50: 7.73 µM
  LC50: > 100 µM
  TGI: > 100 µM
NCI-H460
  GI50: 3.29 µM
  LC50: > 100 µM
  TGI: 16.3 µM
M14 [11]
  GI50: 2.89 µM
  LC50 (concentration killing 50% of cells): > 100 µM
  TGI: 31.5 µM
MDA-MB-435
  GI50: 0.399 µM
  TGI: 4.38 µM
  CC50: 68.9 µM
SK-MEL-5
  GI50: 1.47 µM
  LC50: > 100 µM
  TGI: 11.5 µM
UACC-62 [12]
  GI50: 3.9 µM
  LC50: > 100 µM
  TGI: 42.4 µM
OVCAR-4
  GI50: 6.72 µM
  TGI: > 100 µM
  CC50: > 100 µM

## COc1cccc(NC(=O)c2sc3nc4c(cc3c2N)CN(Cc2ccccc2)CC4)c1
NCI-H23
  growth at 0.01 µM: 100%
M14 [1]
  growth at 0.01 µM: 96%
OVCAR-5
  growth at 0.01 µM: 91%
MDA-MB-231 [2]
  growth at 0.01 µM: 107%
NCI-H226 [3]
  growth at 0.1 µM: 87%
NCI-H522
  growth at 0.1 µM: 95%
SF-268
  growth at 0.1 µM: 100%
NCI/ADR-RES
  growth at 0.1 µM: 97%
RXF 393 [4]
  growth at 0.1 µM: 95%
MDA-MB-231 [5]
  growth at 0.1 µM: 98%
MDA-MB-468
  growth at 0.1 µM: 89%
NCI-H226 [6]
  growth at 1 µM: 81%
HCT-116
  growth at 1 µM: 59%
ACHN
  growth at 1 µM: 92%
PC-3 [7]
  growth at 1 µM: 73%
T47D
  growth at 1 µM: 71%
RPMI-8226
  growth at 100 µM: 27%
SR
  growth at 100 µM: -19%
HCT-15
  growth at 100 µM: 6%
SNB-19
  growth at 100 µM: 14%
UACC-257
  growth at 100 µM: 21%
UACC-62 [8]
  growth at 100 µM: -34%
CAKI-1
  growth at 100 µM: 11%
RXF 393 [9]
  growth at 100 µM: -49%
PC-3 [10]
  growth at 100 µM: -2%
MCF7
  growth at 100 µM: 3%
K562
  GI50: 0.53 µM
  LC50 (concentration killing 50% of cells): > 100 µM
  TGI: > 100 µM
HOP-62
  GI50: 1.83 µM
  LC50: 41.1 µM
  TGI: 6.47 µM
NCI-H460
  GI50: 4.18 µM
  LC50: > 100 µM
  TGI: 30.9 µM
M14 [11]
  GI50: 12.7 µM
  LC50 (concentration killing 50% of cells): > 100 µM
  TGI: 86.8 µM
MDA-MB-435
  GI50: 0.296 µM
  TGI: 11 µM
  CC50: 49 µM
SK-MEL-5
  GI50: 2.15 µM
  LC50: > 100 µM
  TGI: 31.9 µM
UACC-62 [12]
  GI50: 1.92 µM
  LC50: > 100 µM
  TGI: 29.8 µM
OVCAR-4
  GI50: 2.68 µM
  TGI: 19.7 µM
  CC50: > 100 µM

Reference: ChEMBL document CHEMBL4715736, “Identification of anticancer agents based on the thieno[2,3-b]pyridine and 1H-pyrazole molecular scaffolds” (2016)
